Source: ChEMBL document CHEMBL3792358, “Computer-aided identification of new histone deacetylase 6 selective inhibitor with anti-sepsis activity” (Eur J Med Chem, 2016)
The source made the active and inactive calls. No cut-off for these calls is given here.

Tests used:
Histone deacetylase [1] = format: cell-based, Homo sapiens; settings: hela
[2] = molecular target: Histone deacetylase (Homo sapiens) (UniProt Q13547+O15379+Q9UBN7+Q92769+Q9UQL6+Q8WUI4+Q9BY41+Q96DB2+P56524+Q9UKV0+Q969S8); experiment: Competitive inhibition of HDAC in human HeLa cells using Boc-acetyl-lysine-AMC as substrate at 25 to 50 uM incubated for 30 mins in dark by Lineweaver-Burk plot analysis; format: cell-based
Histone deacetylase [3] = experiment: Inhibition of HDAC in human HeLa cells using Boc-acetyl-lysine-AMC as substrate incubated for 24 hrs by fluorometric assay; format: cell-based
HeLa = experiment: Cytotoxicity against human HeLa cells by MTS assay; format: cell-based
RAW264.7 [4] = experiment: Antiinflammatory activity in mouse RAW264.7 cells assessed as inhibition of LPS-induced NO production at 0.5 to 2.5 uM relative to control; format: functional
RAW264.7 [5] = experiment: Antiinflammatory activity in mouse RAW264.7 cells assessed as inhibition of LPS-induced TNF-alpha production at 0.5 to 2.5 uM relative to control; format: functional
RAW264.7 [6] = experiment: Antiinflammatory activity in mouse RAW264.7 cells assessed as inhibition of LPS-induced IL-6 production at 0.5 to 2.5 uM relative to control; format: functional
Mus musculus [7] = experiment: Anti-sepsis activity in ICR mouse model of LPS-induced endotoxemia assessed as increase in survival rate at 20 mg/kg, ip administered 2 hrs before and immediately after LPS injection measured up to 10 days; format: functional
In short: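 Male ICR mice (27–29 g), LPS from E. coli O111:B4. Dosing was i.p. in vehicle (5% DMSO in saline) at 5, 10 or 20 mg/kg, given 2 h before and immediately after LPS. Groups were vehicle control, LPS, and LPS plus drug. Survival was followed up to 10 days and compared by log-rank analysis.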

Mus musculus [8] = experiment: Antiinflammatory activity in ICR mouse model of LPS-induced endotoxemia assessed as inhibition of LPS-induced TNF-alpha mRNA expression in liver at 10 mg/kg, ip administered 2 hrs before and immediately after LPS injection by RT-PCR method; format: functional, organism-based
In short: (§1)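 Male ICR mice (27–29 g) given LPS; drug i.p. in 5% DMSO/saline 2 h before and immediately after LPS. Liver collected 6 h after LPS. Total RNA extracted and reverse-transcribed to cDNA; TNF-α and IL-6 mRNA measured by real-time RT-PCR relative to vehicle control.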

Mus musculus [9] = experiment: Antiinflammatory activity in ICR mouse model of LPS-induced endotoxemia assessed as inhibition of LPS-induced IL-6 mRNA expression in liver at 10 mg/kg, ip administered 2 hrs before and immediately after LPS injection by RT-PCR method; format: functional, organism-based
In short: as §1

[10] = molecular target: T1, Protein deacetylase HDAC6 (Homo sapiens, UniProt Q9UBN7); experiment: Inhibition of recombinant human HDAC6 using Fluor de Lys-SIRT1 as substrate incubated for 15 mins by fluorescence assay
T1 sequence (Q9UBN7 whole entry): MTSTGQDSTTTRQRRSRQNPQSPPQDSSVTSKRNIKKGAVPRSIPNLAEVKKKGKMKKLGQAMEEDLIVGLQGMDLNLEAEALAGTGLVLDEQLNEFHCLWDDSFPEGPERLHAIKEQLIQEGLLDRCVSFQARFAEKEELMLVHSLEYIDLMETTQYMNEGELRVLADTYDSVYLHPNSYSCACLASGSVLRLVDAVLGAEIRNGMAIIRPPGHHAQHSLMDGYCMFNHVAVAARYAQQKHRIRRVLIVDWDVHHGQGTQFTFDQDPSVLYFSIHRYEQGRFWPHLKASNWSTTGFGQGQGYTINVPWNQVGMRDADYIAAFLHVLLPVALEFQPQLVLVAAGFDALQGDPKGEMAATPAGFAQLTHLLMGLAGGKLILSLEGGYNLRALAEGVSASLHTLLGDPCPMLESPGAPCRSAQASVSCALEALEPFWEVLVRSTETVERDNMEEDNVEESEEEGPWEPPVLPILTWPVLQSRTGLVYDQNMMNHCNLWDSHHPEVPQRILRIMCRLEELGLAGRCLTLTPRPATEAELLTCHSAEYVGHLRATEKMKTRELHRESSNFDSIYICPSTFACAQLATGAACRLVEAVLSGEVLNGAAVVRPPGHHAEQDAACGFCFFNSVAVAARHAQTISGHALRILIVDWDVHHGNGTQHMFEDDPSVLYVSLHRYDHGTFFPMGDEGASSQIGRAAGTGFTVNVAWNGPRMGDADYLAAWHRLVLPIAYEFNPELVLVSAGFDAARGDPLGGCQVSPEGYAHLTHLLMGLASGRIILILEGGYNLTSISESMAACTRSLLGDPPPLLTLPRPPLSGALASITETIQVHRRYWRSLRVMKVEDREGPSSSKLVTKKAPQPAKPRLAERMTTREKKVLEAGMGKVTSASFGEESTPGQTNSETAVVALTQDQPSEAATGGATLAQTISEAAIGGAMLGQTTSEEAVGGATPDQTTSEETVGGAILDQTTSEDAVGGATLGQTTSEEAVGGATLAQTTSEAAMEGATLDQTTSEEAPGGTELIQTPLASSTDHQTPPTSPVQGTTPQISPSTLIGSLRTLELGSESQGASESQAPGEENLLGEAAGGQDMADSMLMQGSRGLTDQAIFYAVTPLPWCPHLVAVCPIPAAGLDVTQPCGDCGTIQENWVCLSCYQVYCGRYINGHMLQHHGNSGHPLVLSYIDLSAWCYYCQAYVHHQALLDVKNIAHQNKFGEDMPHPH

Histone deacetylase 1 [11] = molecular target: T2, Histone deacetylase 1 (Homo sapiens, UniProt Q13547); experiment: Inhibition of full length human recombinant C-terminal FLAG-His-tagged HDAC1 (1 to 482 residues) expressed in Sf21 cells using RHK-K(Ac)-AMC as substrate incubated for 60 mins by fluorescence assay
Histone deacetylase 2 = Histone deacetylase 2 (Homo sapiens, UniProt Q92769); experiment: Inhibition of full length human recombinant C-terminal GST-tagged HDAC2 (1 to 488 residues) expressed in insect cells using RHK-K(Ac)-AMC as substrate incubated for 60 mins by fluorescence assay
Histone deacetylase 7 = molecular target: T3, Histone deacetylase 7 (Homo sapiens, UniProt Q8WUI4); experiment: Inhibition of human recombinant N-terminal GST-tagged HDAC7 (518 to 991 residues) expressed in insect cells using Boc-K(TFA)-AMC as substrate incubated for 60 mins by fluorescence assay
T3 sequence (Q8WUI4 whole entry): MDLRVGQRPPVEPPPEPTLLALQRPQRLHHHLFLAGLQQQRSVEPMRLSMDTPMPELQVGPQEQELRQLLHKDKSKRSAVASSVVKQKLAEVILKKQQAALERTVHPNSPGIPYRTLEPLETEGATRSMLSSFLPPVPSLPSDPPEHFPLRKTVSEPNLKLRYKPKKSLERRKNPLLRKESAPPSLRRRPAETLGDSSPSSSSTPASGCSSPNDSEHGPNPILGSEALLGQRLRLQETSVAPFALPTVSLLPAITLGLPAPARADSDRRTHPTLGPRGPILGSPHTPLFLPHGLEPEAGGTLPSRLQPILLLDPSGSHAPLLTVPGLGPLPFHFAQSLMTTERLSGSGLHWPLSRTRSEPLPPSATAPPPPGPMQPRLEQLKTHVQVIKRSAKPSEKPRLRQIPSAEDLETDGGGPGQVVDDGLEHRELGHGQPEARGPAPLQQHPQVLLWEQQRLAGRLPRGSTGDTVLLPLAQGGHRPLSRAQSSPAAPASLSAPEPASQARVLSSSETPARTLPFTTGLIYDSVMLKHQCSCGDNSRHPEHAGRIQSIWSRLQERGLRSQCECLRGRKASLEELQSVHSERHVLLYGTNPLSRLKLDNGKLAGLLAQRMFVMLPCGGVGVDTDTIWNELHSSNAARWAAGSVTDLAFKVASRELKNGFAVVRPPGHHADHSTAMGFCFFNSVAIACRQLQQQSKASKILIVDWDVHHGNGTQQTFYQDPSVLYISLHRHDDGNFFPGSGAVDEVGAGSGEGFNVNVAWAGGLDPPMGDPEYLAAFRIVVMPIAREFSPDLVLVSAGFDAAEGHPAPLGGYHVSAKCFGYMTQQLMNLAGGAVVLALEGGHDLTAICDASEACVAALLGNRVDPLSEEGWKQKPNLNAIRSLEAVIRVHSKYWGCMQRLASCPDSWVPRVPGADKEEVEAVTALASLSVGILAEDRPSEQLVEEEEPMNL

Histone deacetylase 4 = Histone deacetylase 4 (Homo sapiens, UniProt P56524); experiment: Inhibition of human recombinant N-terminal GST-tagged C-terminal His-tagged HDAC4 (627 to 1084 residues) expressed in insect cells using Boc-K(TFA)-AMC as substrate incubated for 60 mins by fluorescence assay
Histone deacetylase 5 = Histone deacetylase 5 (Homo sapiens, UniProt Q9UQL6); experiment: Inhibition of human recombinant C-terminal His-tagged HDAC5 (657 to 1123 residues) expressed in insect cells using Boc-K(TFA)-AMC as substrate incubated for 60 mins by fluorescence assay
[12] = molecular target: T1, Protein deacetylase HDAC6; experiment: Inhibition of full length human recombinant N-terminal GST-tagged HDAC6 (1 to 1215 residues) expressed in sf9 cells using RHK-K(Ac)-AMC as substrate incubated for 90 mins by fluorescence assay
Histone deacetylase 8 = molecular target: T4, Histone deacetylase 8 (Homo sapiens, UniProt Q9BY41); experiment: Inhibition of human recombinant C-terminal His-tagged HDAC8 (1 to 377 residues) expressed in insect cells using RHK-K(Ac)-K(Ac)-AMC as substrate incubated for 60 mins by fluorescence assay
T4 sequence (Q9BY41 whole entry): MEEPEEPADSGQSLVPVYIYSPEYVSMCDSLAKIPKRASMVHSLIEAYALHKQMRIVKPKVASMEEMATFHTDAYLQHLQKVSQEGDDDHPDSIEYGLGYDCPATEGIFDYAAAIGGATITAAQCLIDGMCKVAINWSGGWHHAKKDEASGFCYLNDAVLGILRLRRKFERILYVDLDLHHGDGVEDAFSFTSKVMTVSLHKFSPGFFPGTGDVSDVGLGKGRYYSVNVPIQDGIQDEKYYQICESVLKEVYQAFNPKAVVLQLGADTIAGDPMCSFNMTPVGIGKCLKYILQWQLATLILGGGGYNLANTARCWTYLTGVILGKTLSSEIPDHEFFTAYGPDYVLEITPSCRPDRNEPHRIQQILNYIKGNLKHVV

Histone deacetylase 11 = molecular target: T5, Histone deacetylase 11 (Homo sapiens, UniProt Q96DB2); experiment: Inhibition of human recombinant N-terminal His-tagged HDAC11 (1 to 347 residues) expressed in insect cells/baculovirus expression system using RHK-K(Ac)-AMC as substrate by fluorescence assay
T5 sequence (Q96DB2 whole entry): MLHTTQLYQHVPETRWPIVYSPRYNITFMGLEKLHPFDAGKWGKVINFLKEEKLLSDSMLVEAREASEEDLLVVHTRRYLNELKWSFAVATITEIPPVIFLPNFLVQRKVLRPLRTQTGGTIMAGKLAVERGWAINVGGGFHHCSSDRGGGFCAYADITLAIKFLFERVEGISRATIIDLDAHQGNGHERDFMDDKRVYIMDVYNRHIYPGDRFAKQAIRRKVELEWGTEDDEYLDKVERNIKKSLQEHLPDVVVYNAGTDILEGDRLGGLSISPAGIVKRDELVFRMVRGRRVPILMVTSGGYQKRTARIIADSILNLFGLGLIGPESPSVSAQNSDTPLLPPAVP

Histone deacetylase 9 = Histone deacetylase 9 (Homo sapiens, UniProt Q9UKV0); experiment: Inhibition of human recombinant HDAC9 using trifluoroacetyl lysine as substrate
[13] = molecular target: T6, Polyamine deacetylase HDAC10 (Homo sapiens, UniProt Q969S8); experiment: Inhibition of human recombinant HDAC10 using RHK-K(Ac)-AMC as substrate
T6 sequence (Q969S8 whole entry): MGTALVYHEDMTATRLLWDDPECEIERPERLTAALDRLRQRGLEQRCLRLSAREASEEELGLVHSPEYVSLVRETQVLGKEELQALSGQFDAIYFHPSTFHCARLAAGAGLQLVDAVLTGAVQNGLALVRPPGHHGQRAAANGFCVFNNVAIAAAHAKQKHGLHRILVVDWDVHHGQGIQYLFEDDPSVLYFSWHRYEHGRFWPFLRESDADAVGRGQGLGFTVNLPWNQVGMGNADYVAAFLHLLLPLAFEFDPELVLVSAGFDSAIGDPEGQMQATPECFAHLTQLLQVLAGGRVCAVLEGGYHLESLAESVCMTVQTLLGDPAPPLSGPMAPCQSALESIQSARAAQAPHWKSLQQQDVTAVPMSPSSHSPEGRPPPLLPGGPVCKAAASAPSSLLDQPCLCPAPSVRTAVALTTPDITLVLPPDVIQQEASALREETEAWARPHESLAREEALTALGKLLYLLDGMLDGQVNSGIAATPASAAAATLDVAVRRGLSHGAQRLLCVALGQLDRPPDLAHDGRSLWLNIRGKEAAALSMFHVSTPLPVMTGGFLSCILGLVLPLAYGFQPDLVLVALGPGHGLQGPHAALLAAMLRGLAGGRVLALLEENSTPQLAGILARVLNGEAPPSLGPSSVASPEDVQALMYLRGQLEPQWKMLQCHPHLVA

[14] = molecular target: Histone deacetylase 3/Nuclear receptor corepressor 2 (HDAC3/NCoR2) (Homo sapiens, UniProt O15379); format: cell-based
Histone deacetylase 1 [15] = molecular target: T2, Histone deacetylase 1
Histone deacetylase 1 [16] = molecular target: T2, Histone deacetylase 1; settings: HeLa, 10 uM

T2 sequence (Q13547 whole entry, the tested form may be a part): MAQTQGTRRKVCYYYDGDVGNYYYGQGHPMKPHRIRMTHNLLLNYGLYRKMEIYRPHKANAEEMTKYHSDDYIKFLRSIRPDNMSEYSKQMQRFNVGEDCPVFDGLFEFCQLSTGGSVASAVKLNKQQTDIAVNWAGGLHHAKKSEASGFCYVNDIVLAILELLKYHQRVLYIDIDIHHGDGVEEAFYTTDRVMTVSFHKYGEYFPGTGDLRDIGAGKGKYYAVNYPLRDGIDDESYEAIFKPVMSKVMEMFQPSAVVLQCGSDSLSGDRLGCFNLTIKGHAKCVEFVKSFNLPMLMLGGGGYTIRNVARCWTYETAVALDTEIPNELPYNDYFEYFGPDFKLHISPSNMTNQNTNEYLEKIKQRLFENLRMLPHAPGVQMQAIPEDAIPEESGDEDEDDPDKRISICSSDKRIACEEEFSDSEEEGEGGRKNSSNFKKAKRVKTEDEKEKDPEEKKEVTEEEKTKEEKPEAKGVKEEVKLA
Chain of Histone deacetylase 2 (Q92769 whole entry, the tested form may be a part): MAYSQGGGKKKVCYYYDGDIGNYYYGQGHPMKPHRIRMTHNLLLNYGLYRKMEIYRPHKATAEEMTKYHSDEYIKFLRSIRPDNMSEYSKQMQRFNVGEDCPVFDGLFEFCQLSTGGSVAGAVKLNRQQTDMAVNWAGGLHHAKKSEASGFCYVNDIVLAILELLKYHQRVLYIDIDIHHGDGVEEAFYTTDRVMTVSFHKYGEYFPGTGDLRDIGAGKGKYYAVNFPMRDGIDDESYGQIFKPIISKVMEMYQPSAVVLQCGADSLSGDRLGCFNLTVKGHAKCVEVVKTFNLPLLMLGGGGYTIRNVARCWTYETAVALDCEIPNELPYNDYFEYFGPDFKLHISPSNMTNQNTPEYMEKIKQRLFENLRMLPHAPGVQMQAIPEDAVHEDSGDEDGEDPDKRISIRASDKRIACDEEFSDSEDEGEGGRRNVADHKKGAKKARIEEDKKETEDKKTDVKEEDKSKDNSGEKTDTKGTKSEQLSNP
Chain of Histone deacetylase 5 (Q9UQL6 whole entry, the tested form may be a part): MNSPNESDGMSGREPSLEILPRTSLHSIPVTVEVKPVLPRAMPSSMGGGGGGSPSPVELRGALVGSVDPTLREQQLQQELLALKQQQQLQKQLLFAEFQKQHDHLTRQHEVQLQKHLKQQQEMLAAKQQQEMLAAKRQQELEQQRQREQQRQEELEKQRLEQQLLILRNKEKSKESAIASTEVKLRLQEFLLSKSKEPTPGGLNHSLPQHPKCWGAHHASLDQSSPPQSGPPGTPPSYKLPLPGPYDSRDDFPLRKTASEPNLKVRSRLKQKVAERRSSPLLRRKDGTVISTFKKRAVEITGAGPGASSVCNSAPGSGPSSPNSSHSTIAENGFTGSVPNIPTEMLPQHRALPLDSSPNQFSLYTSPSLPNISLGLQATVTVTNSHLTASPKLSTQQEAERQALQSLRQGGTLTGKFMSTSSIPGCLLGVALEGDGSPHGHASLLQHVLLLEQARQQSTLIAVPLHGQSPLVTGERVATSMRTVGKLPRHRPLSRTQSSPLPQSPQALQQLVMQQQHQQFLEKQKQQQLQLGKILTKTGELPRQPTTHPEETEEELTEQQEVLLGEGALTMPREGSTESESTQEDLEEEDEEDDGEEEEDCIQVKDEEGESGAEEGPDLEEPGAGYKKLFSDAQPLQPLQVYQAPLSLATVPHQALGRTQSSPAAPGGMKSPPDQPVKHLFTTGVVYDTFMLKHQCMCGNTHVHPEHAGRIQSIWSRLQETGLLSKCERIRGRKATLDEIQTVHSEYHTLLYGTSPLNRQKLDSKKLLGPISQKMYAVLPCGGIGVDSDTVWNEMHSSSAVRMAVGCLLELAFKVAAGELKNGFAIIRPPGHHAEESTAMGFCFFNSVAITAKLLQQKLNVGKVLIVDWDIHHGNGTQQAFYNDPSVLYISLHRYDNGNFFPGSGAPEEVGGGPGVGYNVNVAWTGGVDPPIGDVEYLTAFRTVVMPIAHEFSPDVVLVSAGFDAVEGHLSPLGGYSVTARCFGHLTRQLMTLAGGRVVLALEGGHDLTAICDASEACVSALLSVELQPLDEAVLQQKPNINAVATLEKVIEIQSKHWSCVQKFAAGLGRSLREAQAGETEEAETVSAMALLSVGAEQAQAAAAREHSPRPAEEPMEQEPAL
Chain of Histone deacetylase 4 (P56524 whole entry, the tested form may be a part): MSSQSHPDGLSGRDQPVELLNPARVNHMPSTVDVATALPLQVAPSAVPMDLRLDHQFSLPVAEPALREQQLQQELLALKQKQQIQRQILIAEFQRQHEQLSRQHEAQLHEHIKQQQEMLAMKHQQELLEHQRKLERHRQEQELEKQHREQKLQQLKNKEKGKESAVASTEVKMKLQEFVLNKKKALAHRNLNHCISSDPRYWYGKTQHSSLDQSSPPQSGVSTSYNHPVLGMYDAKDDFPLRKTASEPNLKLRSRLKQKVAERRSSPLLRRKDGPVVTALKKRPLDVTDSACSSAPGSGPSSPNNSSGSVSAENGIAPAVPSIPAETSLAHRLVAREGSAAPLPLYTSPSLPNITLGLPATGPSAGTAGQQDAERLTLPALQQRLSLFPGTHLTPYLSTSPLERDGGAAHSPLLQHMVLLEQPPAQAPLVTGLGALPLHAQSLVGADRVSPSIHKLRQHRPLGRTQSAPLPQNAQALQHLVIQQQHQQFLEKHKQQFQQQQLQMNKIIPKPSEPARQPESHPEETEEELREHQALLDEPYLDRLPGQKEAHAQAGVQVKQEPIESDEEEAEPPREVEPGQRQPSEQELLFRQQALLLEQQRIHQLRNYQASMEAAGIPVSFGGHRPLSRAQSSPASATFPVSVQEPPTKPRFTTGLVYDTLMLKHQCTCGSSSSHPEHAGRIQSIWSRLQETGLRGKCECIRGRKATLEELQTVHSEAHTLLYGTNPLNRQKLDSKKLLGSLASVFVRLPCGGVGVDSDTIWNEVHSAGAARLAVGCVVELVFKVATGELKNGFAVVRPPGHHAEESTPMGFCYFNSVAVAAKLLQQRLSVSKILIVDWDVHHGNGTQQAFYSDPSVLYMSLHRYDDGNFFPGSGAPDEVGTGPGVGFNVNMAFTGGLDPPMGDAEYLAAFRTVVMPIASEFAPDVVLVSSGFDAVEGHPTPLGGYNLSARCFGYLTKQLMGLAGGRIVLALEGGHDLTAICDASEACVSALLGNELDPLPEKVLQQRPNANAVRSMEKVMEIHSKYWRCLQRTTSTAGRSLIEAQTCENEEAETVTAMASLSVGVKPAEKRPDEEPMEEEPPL
Chain of Histone deacetylase 9 (Q9UKV0 whole entry): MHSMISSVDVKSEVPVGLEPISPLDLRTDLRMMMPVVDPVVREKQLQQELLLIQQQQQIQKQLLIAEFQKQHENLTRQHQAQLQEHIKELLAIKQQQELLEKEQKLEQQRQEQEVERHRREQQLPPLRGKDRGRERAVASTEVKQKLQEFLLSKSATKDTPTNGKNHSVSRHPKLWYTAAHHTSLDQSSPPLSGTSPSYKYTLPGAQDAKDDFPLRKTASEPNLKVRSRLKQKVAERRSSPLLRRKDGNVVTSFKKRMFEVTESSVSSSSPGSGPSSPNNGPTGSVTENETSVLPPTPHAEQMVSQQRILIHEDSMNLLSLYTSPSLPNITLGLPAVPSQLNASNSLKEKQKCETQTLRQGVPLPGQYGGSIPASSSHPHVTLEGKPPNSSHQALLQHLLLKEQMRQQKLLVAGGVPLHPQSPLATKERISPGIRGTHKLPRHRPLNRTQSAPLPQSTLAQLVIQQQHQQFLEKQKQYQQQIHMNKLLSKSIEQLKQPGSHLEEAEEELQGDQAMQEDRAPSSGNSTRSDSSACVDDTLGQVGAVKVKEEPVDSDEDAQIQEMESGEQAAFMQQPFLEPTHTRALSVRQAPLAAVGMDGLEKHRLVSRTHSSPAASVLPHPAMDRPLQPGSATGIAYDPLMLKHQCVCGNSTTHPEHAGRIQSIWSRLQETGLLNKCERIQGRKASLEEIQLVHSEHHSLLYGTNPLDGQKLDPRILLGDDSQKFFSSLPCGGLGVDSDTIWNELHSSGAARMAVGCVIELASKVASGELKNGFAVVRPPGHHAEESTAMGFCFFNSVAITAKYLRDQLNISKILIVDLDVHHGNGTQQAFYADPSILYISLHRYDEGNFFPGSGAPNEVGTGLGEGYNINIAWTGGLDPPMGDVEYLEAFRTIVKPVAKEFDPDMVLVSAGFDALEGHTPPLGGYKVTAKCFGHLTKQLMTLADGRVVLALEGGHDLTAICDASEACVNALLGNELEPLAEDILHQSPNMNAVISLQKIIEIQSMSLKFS

O=C(CCS/C=C/c1ccccc1)NCCSCc1ccco1
IC50 (Histone deacetylase [1]): 19.18 µM | inhibition [2]: Active

O=C(CCS/C=C/c1ccccc1)NO
IC50 (Histone deacetylase [1]): 3.7 µM

Cc1ncsc1CCn1cc(NC(=O)CCS/C=C\c2ccccc2)cn1
IC50 (Histone deacetylase [1]): 29.8 µM | inhibition [2]: Active

O=C(CCCc1csc(/C=C/c2ccccc2)n1)NO
IC50 (Histone deacetylase [3]): 0.37 µM | IC50 (HeLa): 52 µM | inhibition (INH) (RAW264.7 [4]): 50% | inhibition (INH) (RAW264.7 [5]): 50% | inhibition (INH) (RAW264.7 [6]): 50% | IC50 (Histone deacetylase [1]): 1.48 µM | Activity (Mus musculus [7]): 40% | inhibition (Mus musculus [8]): Active | inhibition (Mus musculus [9]): Active | IC50 [10]: 0.199 µM | IC50 (Histone deacetylase 1 [11]): > 10 µM | IC50 (Histone deacetylase 2): > 10 µM | IC50 (Histone deacetylase 7): Not Active | IC50 (Histone deacetylase 4): 19.7 µM | IC50 (Histone deacetylase 5): 26.6 µM | IC50 [12]: 0.567 µM | IC50 (Histone deacetylase 8): 1.54 µM | IC50 (Histone deacetylase 11): 32.8 µM | IC50 (Histone deacetylase 9): Not Active | IC50 [13]: 78.3 µM | IC50 [14]: 17.8 µM | IC50 (Histone deacetylase 1 [15]): 13.8 µM | inhibition (Histone deacetylase 1 [16]): inactive
